GASC1 inh = inhibitors of human demethylase GASC-1 KDM4C | GST-KDM4C 2-372, H3K9me3 peptide, LANCE TR-FRET | inhibition, % at 12.5 µM | hit rate 0.15% among 96,000 | AID 720574;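 active means mean replicate inhibition above about 25%, with at least 55% of replicates also reaching it, limit read from the data, passing the limit was not always enough; inconclusive means only one of those two conditions met; inactive means neither condition met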
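material = GST-tagged GASC-1 (JMJD2C) catalytic fragment, aa 2-372 | amount = enzyme final amount 10 nM | medium = HEPES buffer, pH 7.5, plus ascorbate | also added = H3K9me3 peptide substrate, Fe(II), 2-oxoglutarate | dosing = single dose | times = 30 min demethylation and 1 h detection at room temperature | detection = LANCE TR-FRET | read-out basis = Fall in 671/618 emission ratio as inhibition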
IDH1 R132H inh = blocks human IDH1 R132H reductase activity; O75874; diaphorase/resazurin fluorescence, 60 min; inhibition, % at 10 µM; hit rate 0.18% among 70,000; AID 624101; in the data active means inhibition above about 34%; inconclusive means no clear call, values can overlap the other calls; inactive means below about 11%;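 further: 0% = DMSO and 100% = no enzyme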
Target sequence (O75874 whole entry R132H): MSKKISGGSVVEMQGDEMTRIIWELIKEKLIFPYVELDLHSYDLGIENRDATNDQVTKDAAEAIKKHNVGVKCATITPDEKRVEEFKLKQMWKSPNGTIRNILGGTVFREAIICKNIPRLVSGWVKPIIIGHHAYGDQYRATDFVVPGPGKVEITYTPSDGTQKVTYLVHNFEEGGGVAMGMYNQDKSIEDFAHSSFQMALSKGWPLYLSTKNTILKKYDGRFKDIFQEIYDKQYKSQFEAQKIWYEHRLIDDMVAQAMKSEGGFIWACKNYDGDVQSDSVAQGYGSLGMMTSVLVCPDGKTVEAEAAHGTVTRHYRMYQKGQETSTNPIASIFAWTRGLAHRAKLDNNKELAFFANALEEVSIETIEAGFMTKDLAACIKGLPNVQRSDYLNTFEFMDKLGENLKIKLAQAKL
T cruzi growth-1 = blocks T. cruzi growth in NIH3T3 culture. hit rate 5.9% among 77,000. T. cruzi beta-gal in NIH3T3, GalScreen luminescence, 90 h. AID 624255. inhibition, % at 8.34 µM;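 active means mean inhibition above about 93%, with at least 55% of replicates each passing it, limit read from the data, passing the limit was not always enough; inconclusive means only one of those two conditions holds; inactive means neither condition holds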
Pf Dd2 inh = blocks growth of Plasmodium falciparum Dd2 parasites | P. falciparum Dd2 growth, SYBR Green, 72 h; active compounds read low | AID 1159554 | hit rate 2.3% among 94,000 | activity change, % at 10 µM; in the data active means activity change below about -80%; inconclusive means no clear call, values can overlap the other calls
T cruzi growth-2 = Trypanosoma cruzi proliferation inhibition | shares compounds with T cruzi growth-1 | T. cruzi beta-gal in NIH3T3, GalScreen luminescence, 90 h | inhibition, % at 8.35 µM | hit rate 72% among 5,600 | AID 651739;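 active means mean replicate inhibition above about 95% and at least 55% of replicates individually reaching it, limit read from the data; inconclusive means only one of the two criteria is met; inactive means neither criterion is met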
T cruzi growth-3 = blocks T. cruzi growth in NIH3T3 host cells. hit rate 21% among 5,600. shares compounds with T cruzi growth-1. AID 651740. T. cruzi beta-gal in NIH3T3, GalScreen luminescence, 90 h. inhibition, % at 2.09 µM;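 active means mean inhibition above about 95%, with at least 55% of replicates also reaching it, limit read from the data; inconclusive means meets just one of the two conditions; inactive means meets neither condition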;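 further: plate controls were neutral control median for no effect and positive control median for full effect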
NIH3T3 tox = kills mouse NIH/3T3 fibroblasts; hit rate 14% among 5,600; shares compounds with T cruzi growth-1; AID 651742; NIH/3T3 viability, CellTiter-Glo ATP luminescence, 90 h; cytotoxicity (signal decrease), % at 8.35 µM;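 active means mean signal decrease across replicates above about 35% based on untreated-well scatter, with enough replicates individually passing, limit read from the data; inconclusive means no rule stated though some were filed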;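 further: 0% = median of neutral control wells and 100% = median of positive control wells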
3T3 cytotox 2 = NIH/3T3 (mouse) viability loss; AID 651744; inhibition, % at 24.9 µM; shares compounds with T cruzi growth-1; hit rate 56% among 5,600; NIH/3T3 viability, CellTiter-Glo ATP luminescence, 90 h;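 active means mean loss of cell viability signal at or above a set limit, and enough replicates individually reaching it; inconclusive means meets only the mean limit or only the replicate share; inactive means meets neither condition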;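 further: 0% = median of neutral control wells and 100% = median of positive control wells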
* marks the source's active call; other numbers are inactive results. The list is not random: actives were taken first. Their share in the collection is about 5.9%.

How did C[C@@H]1CN([C@@H](C)CO)C(=O)c2cc(NC(=O)Nc3ccc4c(c3)OCO4)ccc2O[C@@H](C)CCCCO[C@H]1CN(C)Cc1ccc2c(c1)OCO2 do in these assays?
GASC1 inh: 1; T cruzi growth-1: 95; Pf Dd2 inh: -72

What do the screens show for `Cc1ccc(S(=O)(=O)Nc2ccc3c(c2)C(=O)N([C@H](C)CO)C[C@@H](C)[C@H](CN(C)C(=O)Nc2ccc(F)cc2)OCCCC[C@@H](C)O3)cc1`?
GASC1 inh: 2; IDH1 R132H inh: 0; T cruzi growth-1: 98*; Pf Dd2 inh: -85*; T cruzi growth-2: 97*; T cruzi growth-3: 72; NIH3T3 tox: -1; 3T3 cytotox 2: 25*

What do the screens show for `CC(=O)c1cccc(NC(=O)NCc2cc(C)n(C)n2)c1`?
IDH1 R132H inh: 0

Results for O=S(=O)(NCCOc1ccccc1)c1cccc2cccc(Cl)c12 ?
IDH1 R132H inh: 0

Results for COc1ccc(CN(C)C[C@@H]2OCCCC[C@@H](C)Oc3ccc(NC(=O)c4ccccc4)cc3C(=O)N([C@H](C)CO)C[C@H]2C)cc1 ?
GASC1 inh: -2; T cruzi growth-1: 107*; Pf Dd2 inh: -56; T cruzi growth-2: 91; T cruzi growth-3: 80; NIH3T3 tox: 4; 3T3 cytotox 2: 81*

How did C[C@@H]1CCCCO[C@H](CN(C)Cc2ccccc2)[C@H](C)CN([C@H](C)CO)C(=O)c2cc(NS(=O)(=O)c3ccccc3)ccc2O1 do in these assays?
GASC1 inh: 1; IDH1 R132H inh: 2; T cruzi growth-1: 101*; Pf Dd2 inh: -58; T cruzi growth-2: 98*; T cruzi growth-3: 79; NIH3T3 tox: -8; 3T3 cytotox 2: 41*

What do the screens show for `C[C@@H]1CN([C@H](C)CO)S(=O)(=O)c2ccc(C#Cc3ccccn3)cc2O[C@H]1CN(C)Cc1ccc(F)cc1`?
GASC1 inh: -12; IDH1 R132H inh: 0; T cruzi growth-1: 127*; Pf Dd2 inh: -29; T cruzi growth-2: 104*; T cruzi growth-3: 91; NIH3T3 tox: 29; 3T3 cytotox 2: 93*

What do the screens show for `O=C(CCCCCCC(=O)Nc1ccccc1O)N/N=C/[C@H](O)[C@@H](O)[C@H](O)[C@H](O)CO`?
IDH1 R132H inh: 0

Results for CCCC#Cc1ccc2c(c1)O[C@H](CN(C)C(=O)c1ccccc1)[C@H](C)CN([C@@H](C)CO)S2(=O)=O ?
GASC1 inh: -1; IDH1 R132H inh: -2; T cruzi growth-1: 96*; Pf Dd2 inh: -53; T cruzi growth-2: 102*; T cruzi growth-3: 77; NIH3T3 tox: -3; 3T3 cytotox 2: 26*

Results for Cc1ccc(S(=O)(=O)Nc2ccc3c(c2)C(=O)N([C@H](C)CO)C[C@@H](C)[C@@H](CN(C)C(=O)Nc2cccc4ccccc24)OCCCC[C@@H](C)O3)cc1 ?
GASC1 inh: -2; IDH1 R132H inh: 0; T cruzi growth-1: 108*; Pf Dd2 inh: -86*; T cruzi growth-2: 102*; T cruzi growth-3: 102*; NIH3T3 tox: 13; 3T3 cytotox 2: 5

Results for C[C@@H]1CN([C@@H](C)CO)S(=O)(=O)c2ccc(C#Cc3ccncc3)cc2O[C@@H]1CN(C)C(=O)Nc1ccc2c(c1)OCO2 ?
GASC1 inh: 1; IDH1 R132H inh: 7; T cruzi growth-1: 1; Pf Dd2 inh: -12

What do the screens show for `C[C@@H]1CN([C@@H](C)CO)C(=O)c2cc(NC(=O)Nc3cccc4ccccc34)ccc2O[C@@H](C)CCCCO[C@@H]1CN(C)Cc1ccc(C(F)(F)F)cc1`?
GASC1 inh: -4; T cruzi growth-1: inconclusive; Pf Dd2 inh: -88*; T cruzi growth-2: 107*; T cruzi growth-3: 111*; NIH3T3 tox: 2; 3T3 cytotox 2: 20

How did CCc1csc(N2[C@@H](C#N)[C@H](c3ccc(C#Cc4ccc(F)cc4)cc3)[C@@H]2CO)n1 do in these assays?
GASC1 inh: -5; T cruzi growth-1: 106*; Pf Dd2 inh: -52; T cruzi growth-2: 97*; T cruzi growth-3: 110*; NIH3T3 tox: -29; 3T3 cytotox 2: 21

Results for COc1ccc2c3c(n(C)c2c1)[C@@H](CO)N(C(=O)C1CCC1)CC31CCN(C(=O)CN(C)C)CC1 ?
GASC1 inh: 1; Pf Dd2 inh: -65

Source: PubChem BioAssay
